Source: PMC11235002 (BMJ Oncology, 2024)
“Also recorded” adds a separate entry of the source.

Legend:
[1] = system: patients with advanced or metastatic solid tumours; assay: Safety: treatment-emergent adverse events; format: in vivo, human
Summary of the method: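 Safety covered monotherapy Parts 1a/2, with oral tablet or capsule dosing twice daily on days 1–28 of 28-day cycles. TEAEs were graded by CTCAE v4.03, which counts malignant progression as an AE. Laboratory values, vital signs and physical examinations were also monitored. The safety population was all patients receiving ≥1 dose. DLTs were defined as grade 3–4 toxicities, urea cycle inhibition, or AUC0–12h >100 µg.h/mL.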

[2] = system: plasma arginine; assay: Pharmacodynamics: plasma arginine concentration by LC-MS/MS; format: in vivo, human; conditions: monotherapy / INCB001158 overall

Structure (SMILES): C[C@H](N)C(=O)N1C[C@H](CCCB(O)O)[C@](N)(C(=O)O)C1 [INCB001158]
- Diarrhoea, any-grade TEAE ([1]; monotherapy 100 mg bid (n=85)): 5 (5.9) n (%)
- Fatigue, any-grade TEAE ([1]; monotherapy 100 mg bid (n=85)): 23 (27.1) n (%)
- Fatigue, grade ≥3 TEAE ([1]; monotherapy 100 mg bid (n=85)): 6 (7.1) n (%)
- Hypoalbuminaemia, any-grade TEAE ([1]; monotherapy 100 mg bid (n=85)): 6 (7.1) n (%)
- Hyponatraemia, any-grade TEAE ([1]; monotherapy 100 mg bid (n=85)): 5 (5.9) n (%)
- Hyponatraemia, grade ≥3 TEAE ([1]; monotherapy 100 mg bid (n=85)): 2 (2.4) n (%)
- Malignant neoplasm progression, grade ≥3 TEAE ([1]; monotherapy 100 mg bid (n=85)): 5 (5.9) n (%)
- Nausea, any-grade TEAE ([1]; monotherapy 100 mg bid (n=85)): 18 (21.2) n (%)
- Oedema peripheral, any-grade TEAE ([1]; monotherapy 100 mg bid (n=85)): 13 (15.3) n (%)
- Vomiting, any-grade TEAE ([1]; monotherapy 100 mg bid (n=85)): 9 (10.6) n (%)
- Colitis, irTEAE ([1]; monotherapy 100 mg bid (n=85), related to INCB001158 treatment): 1 (1.2)¶ n (%)
- ALT increased, any-grade TEAE ([1]; monotherapy 150 mg bid (n=7)): 1 (14.3) n (%)
- AST increased, any-grade TEAE ([1]; monotherapy 150 mg bid (n=7)): 1 (14.3) n (%)
- Abdominal pain, any-grade TEAE ([1]; monotherapy 150 mg bid (n=7)): 1 (14.3) n (%)
- Abdominal pain, grade ≥3 TEAE ([1]; monotherapy 150 mg bid (n=7)): 0 n (%)
- Anaemia, any-grade TEAE ([1]; monotherapy 150 mg bid (n=7)): 0 n (%)
- Anaemia, grade ≥3 TEAE ([1]; monotherapy 150 mg bid (n=7)): 0 n (%)
- Any TEAE ([1]; monotherapy 150 mg bid (n=7)): 7 (100.0) n (%)
- Any grade ≥3 TEAE ([1]; monotherapy 150 mg bid (n=7)): 1 (14.3) n (%)
- Any irTEAE ([1]; monotherapy 150 mg bid (n=7)): 0 n (%)
- Colitis, irTEAE ([1]; monotherapy 150 mg bid (n=7)): 0 n (%)
- Constipation, any-grade TEAE ([1]; monotherapy 150 mg bid (n=7)): 2 (28.6) n (%)
- Decreased appetite, any-grade TEAE ([1]; monotherapy 150 mg bid (n=7)): 2 (28.6) n (%)
- Diarrhoea, any-grade TEAE ([1]; monotherapy 150 mg bid (n=7)): 1 (14.3) n (%)
- Fatigue, any-grade TEAE ([1]; monotherapy 150 mg bid (n=7)): 3 (42.9) n (%)
- Fatigue, grade ≥3 TEAE ([1]; monotherapy 150 mg bid (n=7)): 0 n (%)
- Hypoalbuminaemia, any-grade TEAE ([1]; monotherapy 150 mg bid (n=7)): 1 (14.3) n (%)
- Hyponatraemia, any-grade TEAE ([1]; monotherapy 150 mg bid (n=7)): 1 (14.3) n (%)
- Hyponatraemia, grade ≥3 TEAE ([1]; monotherapy 150 mg bid (n=7)): 1 (14.3) n (%)
- Malignant neoplasm progression, grade ≥3 TEAE ([1]; monotherapy 150 mg bid (n=7)): 0 n (%)
- Nausea, any-grade TEAE ([1]; monotherapy 150 mg bid (n=7)): 1 (14.3) n (%)
- Oedema peripheral, any-grade TEAE ([1]; monotherapy 150 mg bid (n=7)): 1 (14.3) n (%)
- Vomiting, any-grade TEAE ([1]; monotherapy 150 mg bid (n=7)): 0 n (%)
- DLT ([1]; monotherapy 150 mg two times per day, one DLT): treatment-related grade 2 malaise
- TEAEs leading to INCB001158 discontinuation ([1]; monotherapy (8 patients)): 7.5%
- fatal TEAEs ([1]; monotherapy (10 patients), none considered related to INCB001158): 9.3%
- TEAEs leading to INCB001158 dose interruption ([1]; monotherapy (33 patients)): 30.8%
- Serious TEAEs ([1]; monotherapy (36 patients)): 33.6%
- patients with grade ≥3 TEAEs ([1]; monotherapy (N=107)): 45.8%
- INCB001158-related fatigue ([1]; monotherapy (n=10/107)): 9.3%
- INCB001158-related nausea ([1]; monotherapy (n=10/107)): 9.3%
- TEAEs grade 1/2 in severity ([1]; monotherapy Parts 1a/2): 54.2%
- ALT increased, any-grade TEAE ([1]; monotherapy Total (N=107)): 5 (4.7) n (%)
- AST increased, any-grade TEAE ([1]; monotherapy Total (N=107)): 10 (9.3) n (%)
- Abdominal pain, any-grade TEAE ([1]; monotherapy Total (N=107)): 18 (16.8) n (%)
- Abdominal pain, grade ≥3 TEAE ([1]; monotherapy Total (N=107)): 6 (5.6) n (%)
- Anaemia, any-grade TEAE ([1]; monotherapy Total (N=107)): 17 (15.9) n (%)
- Anaemia, grade ≥3 TEAE ([1]; monotherapy Total (N=107)): 6 (5.6) n (%)
- Any TEAE ([1]; monotherapy Total (N=107)): 102 (95.3) n (%)
- Any grade ≥3 TEAE ([1]; monotherapy Total (N=107)): 49 (45.8) n (%)
- Any irTEAE ([1]; monotherapy Total (N=107)): 1 (0.9) n (%)
- Colitis, irTEAE ([1]; monotherapy Total (N=107)): 1 (0.9) n (%)
- Constipation, any-grade TEAE ([1]; monotherapy Total (N=107)): 23 (21.5) n (%)
- Decreased appetite, any-grade TEAE ([1]; monotherapy Total (N=107)): 21 (19.6) n (%)
- Diarrhoea, any-grade TEAE ([1]; monotherapy Total (N=107)): 6 (5.6) n (%)
- Fatigue, any-grade TEAE ([1]; monotherapy Total (N=107)): 30 (28.0) n (%)
- Fatigue, grade ≥3 TEAE ([1]; monotherapy Total (N=107)): 6 (5.6) n (%)
- Hypoalbuminaemia, any-grade TEAE ([1]; monotherapy Total (N=107)): 7 (6.5) n (%)
- Hyponatraemia, any-grade TEAE ([1]; monotherapy Total (N=107)): 7 (6.5) n (%)
- Hyponatraemia, grade ≥3 TEAE ([1]; monotherapy Total (N=107)): 3 (2.8) n (%)
- Malignant neoplasm progression, grade ≥3 TEAE ([1]; monotherapy Total (N=107)): 5 (4.7) n (%)
- Nausea, any-grade TEAE ([1]; monotherapy Total (N=107)): 24 (22.4) n (%)
- Oedema peripheral, any-grade TEAE ([1]; monotherapy Total (N=107)): 16 (15.0) n (%)
- Vomiting, any-grade TEAE ([1]; monotherapy Total (N=107)): 14 (13.1) n (%)
- tolerability ([1]; monotherapy and combination with pembrolizumab): generally well tolerated
- patients with INCB001158-related TEAEs ([1]; monotherapy, safety-evaluable population): 43 n
- immune-related TEAE of colitis ([1]; monotherapy, one patient, led to discontinuation): 0.9%
- serious INCB001158-related TEAE ([1]; monotherapy, one patient, recovered/resolved): grade 3 adrenal haemorrhage
- maximum tolerated dose ([1]; up to 150 mg two times per day): No maximum tolerated dose was reached
- plasma arginine change on treatment [2]: dose-dependently increased; also recorded: dose-dependent increase in plasma arginine
